We go through 1 compound from ChEMBL document CHEMBL1153527, “Discovery of a novel series of quinolone and naphthyridine derivatives as potential topoisomerase I inhibitors by scaffold modification” (J Med Chem, 2009).

The structures appear in SMILES notation. Converted amounts (≈) assume the structure as drawn. The source made the active and inactive calls. The calls are words filed in the database; no cut-off is given here.

What is called GI50 is the concentration giving 50% growth inhibition. A word on the IC50: it is the midpoint of a concentration-inhibition curve. Low readings indicate inhibition by little substance, high ones a need for much substance.

In data set [1] the test system is HT-29. Kind of data set: Cell cycle distribution in human HT-29 cells assessed as accumulation at S phase upto 10 uM by flow cytometry. It counts as functional. The essentials:
(§1)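 HT-29 cells were exposed to vehicle or 1, 5 or 10 μM compound for 6, 12, 24 or 48 h. Floating and attached cells were collected, fixed in 70% ethanol and treated with 0.1% Triton X-100. They were stained with PI at 50 μg/mL plus RNaseA at 50 μg/mL for 30 min at room temperature in the dark. FL2 DNA content was read on 10000 cells by flow cytometry. The sub-G1 fraction was taken as apoptotic.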

Data set [2] concerns HT-29. Kind of data set: Induction of apoptosis in human HT-29 cells assessed as increase in accumulation at sub-G1 phase at 1 uM after 48 hrs by flow cytometry. The data set is classed as functional. In a few lines: as §1
(In general: A flow cytometer gives signals particle by particle.)

Data set [3] deals with HT-29. Nature of the data set: Induction of apoptosis in human exponentially growing HT-29 cells. It counts as functional, cell-based. Particulars: TDE = time-dependent effect.
In data set [4] the test system is HT-29. Kind of data set: Induction of apoptosis in human HT-29 cells assessed as morphological changes at 0.25 ug/mL after 24 hrs by immunostaining. It counts as functional, cell-based. The essentials:
(§2)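 SKOV3 and HT-29 cells were treated with 0.25 or 5 μg/mL for 24 h. Cell morphology was assessed by microscopy after fixation in 4% formaldehyde and Hoechst 33342 staining (10 μg/mL), against an untreated control.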

Data set [5] concerns SK-OV-3. Kind of data set: Induction of apoptosis in human SKOV3 cells assessed as morphological changes at 0.25 ug/mL after 24 hrs by immunostaining. The data set is classed as functional, cell-based. The essentials: as §2
The test system of data set [6] is HT-29. Kind of data set: Induction of apoptosis in human HT-29 cells assessed as morphological changes at 5 ug/mL after 24 hrs by immunostaining. The data set is classed as functional, cell-based. In a few lines:
as §2

Data set [7] deals with T1, DNA topoisomerase 1 (Homo sapiens) (UniProt P11387).
T1 sequence (whole entry): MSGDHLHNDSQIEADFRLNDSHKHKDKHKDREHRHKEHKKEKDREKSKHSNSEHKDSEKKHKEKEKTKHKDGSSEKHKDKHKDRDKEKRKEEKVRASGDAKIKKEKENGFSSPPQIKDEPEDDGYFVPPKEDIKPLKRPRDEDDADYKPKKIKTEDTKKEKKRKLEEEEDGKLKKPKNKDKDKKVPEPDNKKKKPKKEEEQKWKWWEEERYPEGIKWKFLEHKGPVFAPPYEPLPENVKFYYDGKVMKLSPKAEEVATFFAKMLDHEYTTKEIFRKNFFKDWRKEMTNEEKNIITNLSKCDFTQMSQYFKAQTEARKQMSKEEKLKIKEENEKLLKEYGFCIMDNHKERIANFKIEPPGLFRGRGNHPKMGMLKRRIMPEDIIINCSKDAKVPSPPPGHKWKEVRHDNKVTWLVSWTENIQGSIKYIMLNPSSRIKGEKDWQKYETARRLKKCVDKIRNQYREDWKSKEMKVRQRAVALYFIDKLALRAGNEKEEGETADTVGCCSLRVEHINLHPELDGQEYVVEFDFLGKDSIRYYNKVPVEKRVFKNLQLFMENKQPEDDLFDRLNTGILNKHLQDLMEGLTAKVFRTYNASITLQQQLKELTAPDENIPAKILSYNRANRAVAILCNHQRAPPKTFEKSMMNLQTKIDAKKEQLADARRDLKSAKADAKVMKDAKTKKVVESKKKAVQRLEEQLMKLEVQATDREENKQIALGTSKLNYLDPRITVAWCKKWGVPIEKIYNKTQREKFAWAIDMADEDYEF
Nature of the data set: Induction of human topoisomerase 1-mediated chromosomal DNA strand breaks in HT-29 cells at 10 uM after 1 hr by comet assay. It counts as cell-based. The essentials: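 HT-29 cells were seeded at 1 × 10^4 per well and attached overnight, then treated for 1 h. Untreated cells served as negative control. Cells in low-melting agarose on precoated slides were lysed at pH 10.5 for 30 min at 4 °C and unwound in 300 mM NaOH/1 mM EDTA (pH >13) for 30 min at 4 °C. Electrophoresis ran 10 min at 16 V, with SYBR Gold staining. Read-out was mean % tail DNA from ≥50 nuclei, duplicates in three independent experiments.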

Data set [8] relates to HepG2. Nature of the data set: Cytotoxicity against human HepG2 cells expressing wild type p53 after 48 hrs by SRB assay. It counts as functional, cell-based. Particulars: HepG2, 48 h. In a few lines: (§3)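 Cell lines came from CCRC, Taiwan. Cells were seeded at about 5 × 10^3 per well and left overnight. They were then given serum-free medium containing 0-10 μM compound (0.08-10 μM serial dilutions) for 48 h at 37 °C. Cells were fixed with TCA (10% final), stained with SRB (0.4% final), and the dye was dissolved in 10 mM Tris with A515 read. IC50 was taken from a fitted log concentration-response curve.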

In data set [9] the test system is A2780. Kind of data set: Cytotoxicity against human A2780 cells after 48 hrs by MTT assay. The data set is classed as functional, cell-based. As to conditions: A2780, 48 h. (In general: Tetrazolium dyes change colour on reduction, which living cells bring about.)
Data set [10] concerns HeLa. Kind of data set: Cytotoxicity against p53-deficient human HeLa cells after 48 hrs by SRB assay. The data set is classed as functional, cell-based. The essentials:
as §3
A general note: The SRB assay estimates cell density from bound dye.

Data set [11] concerns U-937. Kind of data set: Cytotoxicity against human U937 cells expressing p53 mutant after 48 hrs by SRB assay. Particulars: U-937, 48 h. The data set is classed as functional, cell-based.
Data set [12] relates to HT-29. Nature of the data set: Cytotoxicity against human HT-29 cells assessed as inhibition of anchorage-dependent colony formation at 5 uM after 14 days. The data set is classed as functional, cell-based. In a few lines: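 HT-29 cells were plated at 500 per well and allowed to attach for 24 h. They were then exposed continuously to compound or DMSO for 14 days, with medium replaced every 72 h. Colonies were fixed in 1% formaldehyde/PBS and stained with 0.1% crystal violet.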

A short description of data set [13]: Solubility in assay condition at 50 uM. The data set is classed as physicochemical.
The subject of data set [14] is SK-OV-3. Nature of the data set: Cytotoxicity against human SKOV3 cells after 48 hrs by MTT assay. As to conditions: SK-OV-3, 48 h. It counts as functional, cell-based. The essentials:
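Cells were seeded at about 5 × 10^3 per well, then given serum-free medium containing 0-10 μM test compound for 48 h at 37 °C. MTT was added at 0.5 mg/mL final for 4 h at 37 °C. Formazan was dissolved in DMSO and OD570 read. IC50 values (50% cell death) came from a fitted log concentration-response curve.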

The test system of data set [15] is SK-OV-3. Nature of the data set: Reduction in topoisomerase 1 expression in human SKOV3 cells by immunocytochemistry. The data set is classed as functional, cell-based. The essentials:
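HT-29 and SKOV-3 cells were grown on slides and treated with compound at several concentrations, with an untreated control. Cells were fixed and permeabilised, and endogenous peroxidase was quenched with 0.3% H2O2/methanol. After blocking with 10% goat serum, slides were stained with anti-Top I (1:100, 10 h), then biotinylated secondary and avidin-biotin-HRP, and developed with DAB.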

Data set [16] addresses T1, DNA topoisomerase 1 (Homo sapiens). Kind of data set: Induction of human recombinant topoisomerase 1-mediated cleavage of 32P-labeled linearized pRYG plasmid DNA at 25 uM after 30 mins by agarose gel electrophoresis. In a few lines: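 Recombinant human Top I was incubated with HindIII-linearised pRYG plasmid, 3'-end-labelled with [α-32P]dCTP by Klenow fill-in (about 100000 cpm per reaction). Reactions were stopped with SDS and proteinase K at 45 °C, alkali-denatured, run on a 1% agarose gel and autoradiographed.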

Data set [17] deals with DNA topoisomerase 2 (Bos taurus). Kind of data set: Inhibition of topoisomerase 2 at 200 uM.

With `CCn1cc(-c2nc3ccc([N+](=O)[O-])cc3o2)c(=O)c2cc(F)c(N3CCNC(C)C3)c(F)c21` (centres undefined), the Activity in data set [1] was 5%; in data set [2], 35.5%; in data set [3], “tde”; in data set [7], 48%; in data set [15] it was “Dose-dependent effect”. In addition, the result in [4], in data set [5], in [6], in data set [12] and in [16] was Active. Also, the figures for the 50% growth inhibitory concentration (GI50) in data set [8] and in data set [10] were 2.8 µM and 1.1 µM, respectively. In addition, the half-maximal inhibitory concentration (IC50) was 4.5 µM in [8]; 0.2 µM in [9]; 2.4 µM in [10]; 1.4 µM in data set [11]; 0.55 µg/mL (≈ 1.17 µM) in [14]. Moreover, in data set [13], the solubility result is recorded as “Insoluble”. Besides, the inhibition entry in data set [17] was “inactive”.
